# Results published in ChEMBL document CHEMBL1142666, “Novel [2',5'-bis-O-(tert-butyldimethylsilyl)-beta-D-ribofuranosyl]- 3'-spiro-5''-(4''-amino-1'',2''-oxathiole-2'',2" -dioxide) derivatives with anti-HIV-1 and anti-human-cytomegalovirus activity” (J Med Chem, 2005).
# pEC50: −log10 of the molar value.
# Experiments:
# Settings in all cases: Homo sapiens
# [1] = tested on: CCRF-CEM; test: Effective concentration required to inhibit HIV-1 IIIB in CEM cell culture; type: functional, cell-based
# Procedure, shortened: (§1)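 CEM cells (4 × 10^5/mL) infected at ~100 CCID50/mL and mixed with compound dilutions. Giant cell formation scored microscopically at day 4. EC50 = concentration inhibiting virus-induced cytopathicity by 50%.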
# [2] = tested on: HEL; test: Effective concentration required to inhibit HCMV Davis in HEL Cells; type: functional, cell-based
# Procedure, shortened: (§2)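 Confluent HEL cells infected with HCMV at 100 PFU/well. After 1-2 h, residual virus removed and MEM with 2% inactivated FCS added, with compound in duplicate at 5-fold dilution steps. After 7 days at 37 °C in 5% CO2, cells fixed with ethanol and Giemsa-stained; plaques or CPE scored microscopically. IC50 interpolated graphically; mean of two independent experiments.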
# [3] = tested on: MT4; test: Effective concentration required to inhibit HIV-1 IIIB in MT-4 cell culture; type: functional, cell-based
# Procedure, shortened: (§3)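 MT-4 cells (3 × 10^5/mL) infected at ~100 CCID50/mL and mixed with compound dilutions. Cytopathicity read by trypan blue exclusion at day 5. EC50 = concentration giving 50% protection against virus-induced loss of viability.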
# [4] = tested on: CCRF-CEM; test: Effective concentration required to inhibit HIV-2 ROD in CEM cell culture; type: functional, cell-based; procedure, shortened: as §1
# [5] = tested on: HEL; test: Cytostatic concentration required to inhibit HEL cell proliferation; type: functional
# Procedure, shortened: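 HEL fibroblasts seeded at 5 × 10^3 cells/well and grown 24 h, then given compound in duplicate. After 3 days at 37 °C in 5% CO2, cell number read on a Coulter counter. CC50 = concentration reducing cell growth by 50%.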
# [6] = tested on: HEL; test: Effective concentration required to inhibit HCMV AD-169 in HEL Cells; type: functional, cell-based; procedure, shortened: as §2
# [7] = tested on: MT4; test: Effective concentration required to inhibit HIV-2 ROD in MT-4 cell culture; type: functional, cell-based; procedure, shortened: as §3
# [8] = tested on: HEL; test: Minimal cytotoxic concentration required to cause microscopically visible alteration of cell morphology in HEL Cells; type: functional
# Procedure, shortened: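 Uninfected HEL cells exposed to compound. Minimum cytotoxic concentration is the lowest level giving a microscopically detectable change in cell morphology.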
# [9] = tested on: CCRF-CEM; test: Cytostatic concentration required to inhibit CEM cell proliferation; type: functional
# Procedure, shortened: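 CEM cells, mock-infected, grown with serial compound dilutions for 4 days. CC50 taken as the concentration that inhibits CEM cell proliferation by 50%.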
# [10] = tested on: MT4; test: Cytostatic concentration required to inhibit MT-4 cell proliferation; type: functional
# Procedure, shortened: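 Mock-infected MT-4 cells (3 × 10^5/mL) incubated with compound dilutions for 5 days. Viable cells counted by trypan blue exclusion. CC50 = concentration reducing viable MT-4 cell number by 50%.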
Structure (SMILES),pEC50 [1],pEC50 [2],pEC50 [4],pEC50 [6],pEC50 [3],CC50 [5] [µM],pEC50 [7],MCC [8] [µM],CC50 [9] [µM],CC50 [10] [µM]
C=C(C)C(=O)NC(=O)NC1=CS(=O)(=O)O[C@@]12[C@@H](CO[Si](C)(C)C(C)(C)C)O[C@@H](n1cc(C)c(=O)n(C)c1=O)[C@@H]2O[Si](C)(C)C(C)(C)C,< 6.10,< 5.40,< 6.10,< 4.70,< 6.10,1.2,< 6.10,20,1.2,1.19
Cc1cn([C@@H]2O[C@@H]3COC(=O)[C@]3(OS(C)(=O)=O)[C@H]2O)c(=O)[nH]c1=O,< 4.30,3.79,< 4.30,3.75,< 4.30,36,< 3.60,≥ 400,160,≥ 250
Cc1cn([C@@H]2O[C@@H]3COC4(O)CS(=O)(=O)O[C@@]34[C@H]2O[Si](C)(C)C(C)(C)C)c(=O)[nH]c1=O (some centres not stated),< 4.00,–,< 4.00,–,< 4.00,–,< 4.00,–,> 100,> 100
Cc1cn([C@@H]2O[C@@H]3COC4(O)CS(=O)(=O)O[C@@]34[C@H]2O)c(=O)[nH]c1=O (some centres not stated),< 4.00,–,< 4.00,–,< 4.00,–,< 4.00,–,> 100,> 100
Cc1cn([C@@H]2O[C@H](CO[Si](C)(C)C(C)(C)C)[C@@]3(OS(=O)(=O)C=C3NC(=O)c3ccccc3)[C@H]2O[Si](C)(C)C(C)(C)C)c(=O)n(C)c1=O,< 5.30,5.92,< 5.30,5.89,< 5.30,9.7,< 5.30,≥ 3.2,4.91,4.9
Cc1cn([C@@H]2O[C@H](CO[Si](C)(C)C(C)(C)C)[C@@]3(OS(=O)(=O)C=C3NCC(=O)OCc3ccccc3)[C@H]2O[Si](C)(C)C(C)(C)C)c(=O)n(C)c1=O,5.17,< 3.40,< 3.60,< 3.40,–,> 200,< 3.60,≥ 400,> 250,> 250
Cc1cn([C@@H]2O[C@H](CO[Si](C)(C)C(C)(C)C)[C@@]3(OS(=O)(=O)C=C3NC(=O)C(N)=O)[C@H]2O[Si](C)(C)C(C)(C)C)c(=O)n(C)c1=O,7.55,5.19,< 5.00,5.19,7.24,14.5,< 5.70,≥ 16,9.96,9.59
Cc1cn([C@@H]2O[C@H](CO[Si](C)(C)C(C)(C)C)[C@@]3(OS(=O)(=O)C=C3NC(=O)C(=O)O)[C@H]2O[Si](C)(C)C(C)(C)C)c(=O)n(C)c1=O,6.64,4.44,< 4.30,< 4.10,5.89,146,< 5.00,400,72.6,31.1
Cc1cn([C@@H]2O[C@H](CO[Si](C)(C)C(C)(C)C)[C@@]3(OS(=O)(=O)C=C3NC(=O)NC(=O)c3ccccc3)[C@H]2O[Si](C)(C)C(C)(C)C)c(=O)n(C)c1=O,< 5.70,6.10,< 5.70,5.92,< 5.70,≥ 200,< 5.00,≥ 80,2.29,3.33
Cc1cn([C@@H]2O[C@H](CO[Si](C)(C)C(C)(C)C)C3(OS(=O)(=O)C=C3N)[C@H]2O[Si](C)(C)C(C)(C)C)c(=O)[nH]c1=O (some centres not stated),–,–,< 5.00,–,–,–,< 5.00,–,–,12
Cc1cn([C@@H]2O[C@H](CO[Si](C)(C)C(C)(C)C)[C@@]3(OS(=O)(=O)C=C3N)[C@H]2O[Si](C)(C)C(C)(C)C)c(=O)n(C)c1=O,7.40,–,< 3.60,–,7.22,–,< 3.60,–,–,230

# More lines, main results first:
pEC50 [1],pEC50 [2],pEC50 [4],pEC50 [6],Structure (SMILES),pEC50 [3],CC50 [5] [µM],pEC50 [7],MCC [8] [µM],CC50 [9] [µM],CC50 [10] [µM]
< 4.70,4.60,< 4.70,≤ 4.70,COC(=O)NC1=CS(=O)(=O)O[C@@]12[C@@H](CO[Si](C)(C)C(C)(C)C)O[C@@H](n1cc(C)c(=O)n(C)c1=O)[C@@H]2O[Si](C)(C)C(C)(C)C,< 4.70,> 200,< 4.70,≥ 50,30.7,29.9
< 5.70,< 5.49,< 5.70,< 5.49,CCOC(=O)CNC(=O)NC1=CS(=O)(=O)O[C@@]12[C@@H](CO[Si](C)(C)C(C)(C)C)O[C@@H](n1cc(C)c(=O)n(C)c1=O)[C@@H]2O[Si](C)(C)C(C)(C)C,< 5.70,13,< 5.70,16,5.02,3.78
< 3.60,< 3.40,< 3.60,< 3.40,Cc1cn([C@@H]2O[C@H](CO[Si](C)(C)C(C)(C)C)[C@@]3(OS(=O)(=O)C=C3NCCC(=O)OCc3ccccc3)[C@H]2O[Si](C)(C)C(C)(C)C)c(=O)n(C)c1=O,< 3.60,> 200,< 3.60,≥ 400,> 250,> 250
≤ 5.30,5.00,< 4.60,5.05,COC(=O)CC(=O)NC1=CS(=O)(=O)O[C@@]12[C@@H](CO[Si](C)(C)C(C)(C)C)O[C@@H](n1cc(C)c(=O)n(C)c1=O)[C@@H]2O[Si](C)(C)C(C)(C)C,4.71,29,< 5.30,400,29.7,11.9
6.22,< 3.40,< 3.90,< 3.40,COC(=O)CNC1=CS(=O)(=O)O[C@@]12[C@@H](CO[Si](C)(C)C(C)(C)C)O[C@@H](n1cc(C)c(=O)n(C)c1=O)[C@@H]2O[Si](C)(C)C(C)(C)C,5.79,160,< 3.90,≥ 400,96,105
< 5.00,4.49,< 5.00,≤ 4.30,Cc1cn([C@@H]2O[C@H](CO[Si](C)(C)C(C)(C)C)[C@@]3(OS(=O)(=O)C=C3NCC(=O)O)[C@H]2O[Si](C)(C)C(C)(C)C)c(=O)n(C)c1=O,< 5.00,136,< 5.00,300,65,30
7.22,3.75,< 5.40,3.60,COC(=O)C(=O)NC1=CS(=O)(=O)O[C@@]12[C@@H](CO[Si](C)(C)C(C)(C)C)O[C@@H](n1cc(C)c(=O)n(C)c1=O)[C@@H]2O[Si](C)(C)C(C)(C)C,7.10,> 200,< 5.40,> 400,5.57,10.3
< 3.60,< 3.40,< 3.60,< 3.40,COC(=O)CCNC1=CS(=O)(=O)O[C@@]12[C@@H](CO[Si](C)(C)C(C)(C)C)O[C@@H](n1cc(C)c(=O)n(C)c1=O)[C@@H]2O[Si](C)(C)C(C)(C)C,< 3.60,94,< 3.60,≥ 400,> 250,> 250
< 4.60,< 4.80,< 4.60,4.40,CC(=O)NC1=CS(=O)(=O)O[C@@]12[C@@H](CO[Si](C)(C)C(C)(C)C)O[C@@H](n1cc(C)c(=O)n(C)c1=O)[C@@H]2O[Si](C)(C)C(C)(C)C,< 5.30,> 200,< 5.30,≥ 80,25.7,10.7
< 5.70,5.70,< 5.70,5.74,CCNC(=O)NC1=CS(=O)(=O)O[C@@]12[C@@H](CO[Si](C)(C)C(C)(C)C)O[C@@H](n1cc(C)c(=O)n(C)c1=O)[C@@H]2O[Si](C)(C)C(C)(C)C,< 5.70,10,< 5.70,≥ 3.2,4.26,–
< 5.70,< 5.49,< 5.70,< 5.49,Cc1cn([C@@H]2O[C@H](CO[Si](C)(C)C(C)(C)C)[C@@]3(OS(=O)(=O)C=C3NCC(N)=O)[C@H]2O[Si](C)(C)C(C)(C)C)c(=O)n(C)c1=O,< 5.00,13.5,< 5.00,16,14.6,14.9
< 5.70,5.74,< 5.70,5.64,CCOC(=O)NC(=O)NC1=CS(=O)(=O)O[C@@]12[C@@H](CO[Si](C)(C)C(C)(C)C)O[C@@H](n1cc(C)c(=O)n(C)c1=O)[C@@H]2O[Si](C)(C)C(C)(C)C,< 5.70,14,< 5.70,16,3,–
